These results are taken from ChEMBL document CHEMBL1770048, “Synthesis and biological evaluation of a diazepanone-based library of liposidomycins analogs as MraY inhibitors” (Eur J Med Chem, 2011).

Assay [1] concerns the target T1, Phospho-N-acetylmuramoyl-pentapeptide-transferase (Staphylococcus aureus, UniProt P0C1R8).
T1 sequence (P0C1R8 whole entry): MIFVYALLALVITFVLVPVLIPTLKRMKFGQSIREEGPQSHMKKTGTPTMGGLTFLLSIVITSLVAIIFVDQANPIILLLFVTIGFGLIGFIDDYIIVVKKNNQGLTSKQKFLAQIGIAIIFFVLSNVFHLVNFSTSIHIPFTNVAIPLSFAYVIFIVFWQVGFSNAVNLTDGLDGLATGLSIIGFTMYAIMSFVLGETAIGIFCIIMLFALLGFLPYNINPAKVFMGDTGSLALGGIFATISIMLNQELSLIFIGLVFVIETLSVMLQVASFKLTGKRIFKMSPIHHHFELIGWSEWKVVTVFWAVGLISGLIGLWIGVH
The assay can be described thus: Inhibition of Staphylococcus aureus MraY after 30 mins. In a few lines: (§1)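 Started with enzyme, 30 min at 37 °C with shaking, stopped at 100 °C for 1 min. Lipid I separated from substrate by silica TLC (2-propanol/NH₄OH/water 6:3:1), spots quantified by radioactivity scanning. Residual activity relative to no-inhibitor control; IC50 from 7 inhibitor concentrations.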

The nature of assay [2]: Inhibition of Staphylococcus aureus MurG after 30 mins. In a few lines:
(§2)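 MurG reaction in 12.5 μl: 200 mM Tris-HCl pH 7.5, 10 mM MgCl₂, 16 μM UDP-[¹⁴C]GlcNAc, 16 μM lipid I analog, 30% (v/v) DMSO (final) plus MurG. Run 30 min at 37 °C, stopped by 3 min boiling, lyophilized, redissolved in 2-propanol/NH₄OH/water (6:3:1). Lipid II resolved by silica TLC in the same solvent and counted by radioactivity scanning. Residual activity versus no-inhibitor control; IC50 from 7 concentrations.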

Assay [3] relates to Staphylococcus aureus. Put plainly: Inhibition of Staphylococcus aureus MurG assessed as residual activity of enzyme at 2 mM after 30 mins. Summed up: as §2
Assay [4] deals with Staphylococcus aureus. Put plainly: Inhibition of Staphylococcus aureus MurG assessed as residual activity of enzyme at 1 mM after 30 mins. In a few lines:
as §2

Assay [5] deals with T2, Phospho-N-acetylmuramoyl-pentapeptide-transferase (Staphylococcus aureus) (UniProt P0C1R8).
T2 sequence (whole entry): T1 sequence (P0C1R8 whole entry)
The assay can be described thus: Inhibition of Staphylococcus aureus MraY assessed as residual activity of enzyme at 1 mM after 30 mins. Summed up: as §1

Assay [6] addresses T2, Phospho-N-acetylmuramoyl-pentapeptide-transferase (Staphylococcus aureus). Put plainly: Inhibition of Staphylococcus aureus MraY assessed as residual activity of enzyme at 2 mM after 30 mins. As to conditions: 1 mM, in the assay text read “at 1 mM” for “at 2 mM”. Summed up:
as §1

As usually defined, the IC50 is the concentration needed to halve the response being measured. Read a low IC50 as higher potency. Regarding `CCCCCCCCCCCCCCCC(=O)O[C@H]1CN(C)[C@@H](CO)C(=O)N[C@@H]1CO`, in assay [1], half-maximal inhibition (IC50) required 1740 µM.

For the compound `CCCCCCCCCCCCCCCC(=O)O[C@H]1CN(CCCCCn2ccc(=O)[nH]c2=O)[C@@H](CO[C@@H]2O[C@H](CN)[C@H]3OC(CC)(CC)O[C@@H]23)C(=O)N[C@@H]1CO[C@@H]1O[C@H](CN)[C@H]2OC(CC)(CC)O[C@@H]12`, the half-inhibitory concentration (IC50) in assay [2] came out at 100 µM; in assay [1] it was 310 µM.

On to `CCCCCCCCCCCCCCCC(=O)O[C@H]1CN(CCCCCn2ccc(=O)[nH]c2=O)[C@@H](CO[C@@H]2O[C@H](CN)[C@@H](O)[C@H]2O)C(=O)N[C@@H]1CO[C@@H]1O[C@H](CN)[C@@H](O)[C@H]1O`, for which the figures for the IC50 in assay [2] and in assay [1] were 130 µM and 2800 µM, respectively.

`CCCCCCCCCCCCCCCC(=O)O[C@H]1CN(CCCCCn2ccc(=O)[nH]c2=O)[C@@H](COCc2ccccc2)C(=O)N[C@@H]1CO[Si](c1ccccc1)(c1ccccc1)C(C)(C)C` registered an IC50 in assay [1] of 1400 µM. Also, the Activity in the assay on Staphylococcus aureus [3] came out at 100%.

For `CC(C)(C)[Si](OC[C@H]1NC(=O)[C@H](COCc2ccccc2)N(CCCCCn2ccc(=O)[nH]c2=O)C[C@@H]1O)(c1ccccc1)c1ccccc1`, the Activity with Staphylococcus aureus [4] was found to be 100%. In assay [1], the half-maximal inhibitory concentration (IC50) amounted to 1600 µM.

In turn, `CCCCCCCCCCCCCCCC(=O)O[C@H]1CN(C)[C@@H](CO[C@@H]2O[C@H](CN)[C@H]3OC(CC)(CC)O[C@@H]23)C(=O)N[C@@H]1CO[Si](c1ccccc1)(c1ccccc1)C(C)(C)C` registered a 50% inhibitory concentration (IC50) in assay [1] of 1000 µM.

Regarding `CCCCCCCCCCCCCCCC(=O)O[C@H]1CN(CCCCCn2ccc(=O)[nH]c2=O)[C@@H](CO[C@@H]2O[C@H](CN)[C@H]3OC(CC)(CC)O[C@@H]23)C(=O)N[C@@H]1CO[Si](c1ccccc1)(c1ccccc1)C(C)(C)C`, the figures for the half-inhibitory concentration (IC50) in assay [2] and in assay [1] were 110 µM and 620 µM, respectively.

In assay [1], `CCCCCCCCCCCCCCCC(=O)O[C@H]1CN(CCCCCn2ccc(=O)[nH]c2=O)[C@@H](CO)C(=O)N[C@@H]1CO` returned an IC50 of 270 µM. For the same compound, in the assay on Staphylococcus aureus [3], the Activity was 100%.

`CCCCCCCCCCCCCCCC(=O)O[C@H]1CN(CCCCCn2ccc(=O)[nH]c2=O)[C@@H](CO[C@@H]2O[C@H](CN=[N+]=[N-])[C@H]3OC(CC)(CC)O[C@@H]23)C(=O)N[C@@H]1CO[Si](c1ccccc1)(c1ccccc1)C(C)(C)C` yielded an IC50 in assay [1] of 190 µM. Moreover, the Activity in the assay with Staphylococcus aureus [3] stood at 100%.

In the case of `CCCCCCCCCCCCCCCC(=O)O[C@H]1CN(CCCCCn2ccc(=O)[nH]c2=O)[C@@H](CO[C@@H]2O[C@H](CN)[C@@H](O)[C@H]2O)C(=O)N[C@@H]1CO[Si](c1ccccc1)(c1ccccc1)C(C)(C)C`, the IC50 was found to be 185 µM in assay [2] and 120 µM in assay [1].

As to `CCCCCCCCCCCCCCCC(=O)O[C@H]1CN(CCCCCn2ccc(=O)[nH]c2=O)[C@@H](CO[C@@H]2O[C@H](CN=[N+]=[N-])[C@H]3OC(CC)(CC)O[C@@H]23)C(=O)N[C@@H]1CO[C@@H]1O[C@H](CN=[N+]=[N-])[C@H]2OC(CC)(CC)O[C@@H]12`, the midpoint of inhibition in assay [1], the IC50, lay at 420 µM. Besides, the Activity in the assay on Staphylococcus aureus [3] stood at 87%.

Regarding `CCCCCCCCCCCCCCCC(=O)O[C@H]1CN(C)[C@@H](CO[C@@H]2O[C@H](CN)[C@@H](O)[C@H]2O)C(=O)N[C@@H]1CO`, the results for the Activity (in assay [5]; in the assay with Staphylococcus aureus [3]) were 75% and 100%, respectively.

In turn, `CCCCCCCCCCCCCCCC(=O)O[C@H]1CN(C)[C@@H](CO[C@@H]2O[C@H](CN)[C@@H](O)[C@H]2O)C(=O)N[C@@H]1CO[Si](c1ccccc1)(c1ccccc1)C(C)(C)C` returned an IC50 in assay [2] of 150 µM. For the same compound, in assay [6], the Activity is 66%.

Regarding `CCCCCCCCCCCCCCCC(=O)O[C@H]1CN(CCCCCn2ccc(=O)[nH]c2=O)[C@@H](CO[C@@H]2O[C@H](CN)[C@@H](O)[C@H]2O)C(=O)N[C@@H]1CO`, the 50% inhibitory concentration (IC50) is 530 µM in assay [2] and 220 µM in assay [1].

Consider `CCCCCCCCCCCCCCCC(=O)O[C@H]1CN(CCCCCn2ccc(=O)[nH]c2=O)[C@@H](CO)C(=O)N[C@@H]1CO[Si](c1ccccc1)(c1ccccc1)C(C)(C)C`, for which the IC50 in assay [1] was 380 µM. Also, the Activity with Staphylococcus aureus [3] was determined as 66%.
